The record followed here is ChEMBL document CHEMBL3784993, “Synthesis and anticancer activity of some 5-fluoro-2'-deoxyuridine phosphoramidates” (Bioorg Med Chem, 2016).

Assay [1] relates to HepG2. Briefly: Cytotoxicity against human HepG2 cells after 72 hrs by SRB assay. Format: functional, cell-based. Particulars: HepG2, 72 h. (In SRB staining, fixed cells bind dye roughly in proportion to their protein.)
Assay [2] deals with HeLa. Briefly: Cytotoxicity against human HeLa cells after 72 hrs by SRB assay. Format: functional, cell-based. In outline: (§1)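 SRB protein-stain assay. Cells were seeded at about 10,000 per well and grown 24 h to a partial monolayer. They were then exposed for 72 h at 37 °C (5% CO2, 90% RH) to six concentrations: 0.1, 0.2, 1, 2, 10 and 20 µM. Final DMSO was ≤0.1%. Cells were TCA-fixed and stained with 0.4% SRB, and OD was read at 490 nm. Survival was expressed versus untreated cells. Cytarabine served as internal standard, with three experiments.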

Assay [3] in a line: Cytotoxicity against HDF cells after 72 hrs by SRB assay. Format: cell-based. Particulars: Homo sapiens.
The test system of assay [4] is MCF7. The assay is described as follows: Cytotoxicity against human MCF7cells after 72 hrs by SRB assay. Type of assay: functional, cell-based. Particulars: MCF7, 72 h.
The test system of a further assay is KB. The assay is described as follows: Cytotoxicity against human KB cells after 72 hrs by SRB assay. Type of assay: functional, cell-based. In outline:
as §1

For assay [5], the system named is 143B. The assay is described as follows: Cytotoxicity against human thymidine kinase deficient 143B cells after 72 hrs by SRB assay. Format: functional, cell-based. An outline of the steps: as §1
Assay [6] concerns HepG2. Briefly: Selectivity index, ratio of IC50 for HDF cells to IC50 for human HepG2 cells. Format: functional. An outline of the steps: (§2)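 SI is calculated as the IC50 in normal human dermal fibroblasts (HDF) divided by the IC50 in the respective cancer line. Both values come from 72 h SRB assays. SD is from three independent experiments.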
The test system of assay [7] is 143B. Briefly: Cytotoxicity against human 143B cells after 72 hrs by SRB assay. Format: functional, cell-based. In outline:
as §1

Assay [8] is described as follows: Selectivity index, ratio of IC50 for HDF cells to IC50 for human KB cells. Format: functional. In outline: as §2
The subject of assay [9] is MCF7. The assay is described as follows: Selectivity index, ratio of IC50 for HDF cells to IC50 for human MCF7 cells. Format: functional. An outline of the steps: as §2
The test system of assay [10] is HeLa. The assay is described as follows: Selectivity index, ratio of IC50 for HDF cells to IC50 for human HeLa cells. Type of assay: functional. An outline of the steps:
as §2

Assay [11] has as its system 143B. The assay is described as follows: Selectivity index, ratio of IC50 for HDF cells to IC50 for human 143B cells. Type of assay: functional. In outline:
as §2

Assay [12] concerns HeLa. Briefly: Cytotoxicity against human HeLa cells after 72 hrs in presence of human recombinant cytochrome P450 isoform mixture by SRB assay. Type of assay: functional, cell-based.

On to `COC(=O)[C@H](C)NP(=O)(OC[C@H]1O[C@@H](n2cc(F)c(=O)[nH]c2=O)C[C@@H]1O)Oc1ccccc1` (stereo partly drawn), for which the half-maximal inhibitory concentration (IC50) (commonly the concentration that gives 50% inhibition) in the assay on HepG2 [1] turned out to be 25.9 µM; with HeLa [2], 23.5 µM; in assay [3] it was 43.1 µM; with MCF7 [4] it was 29.1 µM; in the assay with KB it was 18 µM.
Turning to `O=c1[nH]c(=O)n([C@H]2C[C@H](O)[C@@H](COP(=O)(NCC(F)(F)F)Oc3ccc(Cl)cc3)O2)cc1F` (stereo partly drawn), the IC50 in the assay with 143B [5] came to 2.51 µM; with HepG2 [1], 3.48 µM; in the assay on HeLa [2], 3.09 µM; in assay [3], 4.19 µM; in the assay on 143B [7], 1.8 µM; with MCF7 [4], 1.82 µM. The compound also yielded an IC50 with KB of 1.93 µM. Besides, the “Ratio IC50” value with HepG2 [6] is 1.2; in [8], 2.17; in the assay on MCF7 [9] it was 2.3; with HeLa [10] it was 1.36; with 143B [11], 2.33.
On to `CCCCNP(=O)(OC[C@H]1O[C@@H](n2cc(F)c(=O)[nH]c2=O)C[C@@H]1O)Oc1ccc(Cl)cc1` (stereo partly drawn), for which the IC50 (in the assay with HeLa [12]; in the assay on HepG2 [1]; with HeLa [2]; in [3]; in the assay with MCF7 [4]; in the assay on KB) was above 100 µM in each case.
As to `COC(=O)[C@H](C)NP(=O)(OC[C@H]1O[C@@H](n2cc(F)c(=O)[nH]c2=O)C[C@@H]1O)Oc1ccc(Cl)cc1` (stereo partly drawn), the IC50 with 143B [5] was found to be 8.67 µM; in the assay on HepG2 [1], 6.65 µM; in the assay on HeLa [2] it was 4.11 µM; in assay [3], 18.4 µM; in the assay on 143B [7], 4.03 µM; in the assay with MCF7 [4], 4.54 µM. Further, the IC50 in the assay on KB amounted to 4.22 µM. Further, the “Ratio IC50” value was 2.77 in the assay with HepG2 [6]; 4.37 in [8]; 4.06 in the assay on MCF7 [9]; 4.49 with HeLa [10]; 4.58 in the assay with 143B [11].
Consider `CC(C)(C)OC(=O)O[C@H]1C[C@H](n2cc(F)c(=O)[nH]c2=O)O[C@@H]1COP(=O)(NCC(F)(F)F)Oc1ccc(Cl)cc1` (stereo partly drawn), for which the IC50 in the assay on 143B [5] was determined as 2.01 µM; with HepG2 [1], 18.8 µM; in the assay on HeLa [2], 14.6 µM; in [3], 37.1 µM; in the assay with 143B [7] it was 0.28 µM; in the assay with MCF7 [4] it was 4.05 µM. In the assay on KB, this compound registered an IC50 of 14.6 µM.
On to `C=CCNP(=O)(OC[C@H]1O[C@@H](n2cc(F)c(=O)[nH]c2=O)C[C@@H]1OC(=O)OC(C)(C)C)Oc1ccc(Cl)cc1` (stereo partly drawn), for which the IC50 is 17 µM in the assay on HepG2 [1]; 19.1 µM in the assay with HeLa [2]; 27.2 µM in [3]; 12.8 µM with MCF7 [4]; 16.5 µM in the assay on KB.
In the case of `[N-]=[N+]=NCCCNP(=O)(OC[C@H]1O[C@@H](n2cc(F)c(=O)[nH]c2=O)C[C@@H]1O)Oc1ccc(Cl)cc1` (stereo partly drawn), the IC50 stood at 13.5 µM in the assay with HeLa [12]; 22.6 µM in the assay on HepG2 [1]; 22.2 µM in the assay with HeLa [2]; 41 µM in assay [3]; 27 µM with MCF7 [4]; 22.6 µM with KB.
On to `C=CCNP(=O)(OC[C@H]1O[C@@H](n2cc(F)c(=O)[nH]c2=O)C[C@@H]1O)Oc1ccc(Cl)cc1` (stereo partly drawn), for which the IC50 in the assay with HepG2 [1] is 96.7 µM; in the assay with HeLa [2] it was 89.3 µM; in [3], 92.1 µM; in the assay on MCF7 [4] it was 94.5 µM; with KB, 38.7 µM.
For `COC(=O)[C@H](C)NP(=O)(OC[C@H]1O[C@@H](n2cc(F)c(=O)[nH]c2=O)C[C@@H]1OC(=O)OC(C)(C)C)Oc1ccc(Cl)cc1` (stereo partly drawn), the IC50 with 143B [5] was found to be 3.07 µM; in the assay on HepG2 [1], 3.47 µM; in the assay on HeLa [2], 1.65 µM; in [3], 6.21 µM; in the assay on 143B [7], 1.51 µM; with MCF7 [4], 2.56 µM. Moreover, in the assay with KB, the IC50 amounted to 1.54 µM. Further, the “Ratio IC50” value in the assay on HepG2 [6] is given as 1.66; in assay [8], 4.03; in the assay with MCF7 [9], 2.39; in the assay with HeLa [10], 3.76; with 143B [11], 4.11.
Take `[N-]=[N+]=NCCCCNP(=O)(OC[C@H]1O[C@@H](n2cc(F)c(=O)[nH]c2=O)C[C@@H]1O)Oc1ccc(Cl)cc1` (stereo partly drawn): the IC50 in the assay on HeLa [12] is 20.6 µM; in the assay on HepG2 [1], above 100 µM; with HeLa [2], 72.1 µM; in assay [3], above 100 µM; in the assay on MCF7 [4] it was 67.6 µM; in the assay on KB it was 71.3 µM.
`C#CCNP(=O)(OC[C@H]1O[C@@H](n2cc(F)c(=O)[nH]c2=O)C[C@@H]1OC(=O)OC(C)(C)C)Oc1ccc(Cl)cc1` (stereo partly drawn): the IC50 worked out at 3.62 µM in the assay on 143B [5]; 3.66 µM in the assay on HepG2 [1]; 4.36 µM in the assay on HeLa [2]; 7.21 µM in assay [3]; 3.02 µM with 143B [7]; 4.71 µM in the assay with MCF7 [4]. Moreover, the IC50 in the assay with KB turned out to be 4.37 µM. Besides, the “Ratio IC50” value is 1.97 in the assay on HepG2 [6]; 1.65 in assay [8]; 1.53 in the assay on MCF7 [9]; 1.65 with HeLa [10]; 2.39 in the assay on 143B [11].
